# Hits are enriched below; roughly 4.9% of the tested compounds scored in any of these assays.
# STAT1 act: STAT1 signaling activation. NIH 3T3 STAT1-luciferase reporter, IFN-gamma, luminescence; 100% = IFN-gamma alone, no compound. activation (% of control), % at 5.5 µM. 200,000 tested, 2.6% active;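 active = activation above the screen-wide mean activation plus 3 SD, cut at about 130% in these data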
# NF-kB neuron act: raises NF-kB expression in human neuronal cells. NF-kB reporter expression; stronger effect = higher value. fold change at 12.5 µM. 190,000 tested, 1.6% active; in the data active = fold change above about 3.3
# STAT3 inh: STAT3 signaling inhibition; U3A cells, IL-6 STAT3-luciferase reporter, luminescence; host cell line lacks STAT1; inhibition, % at 5.5 µM; 190,000 tested, 0.89% active; AID 862;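 active = inhibition above the mean inhibition across all screened compounds plus 3 SD, cut at about 44% in these data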
# STAT1 blocker: reduces IFN-gamma driven STAT1 reporter signal; AID 920; NIH 3T3 STAT1-luciferase reporter, luminescence; 200,000 tested, 0.35% active; inhibition, % at 5.5 µM;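 active = inhibition above a set limit, the mean inhibition across all tested compounds plus 3 SD, cut at about 34% in these data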
# APP 5'UTR act: activates APP 5'UTR luciferase reporter; SH-SY5Y APP 5'UTR luciferase reporter, luminescence; zero percent = DMSO vehicle wells; activation, % at 2 µM; 190,000 tested, 1% active; AID 1276;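 active = activation above a set limit, based on mean plus 3 SD of controls, cut at about 140% in these data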
# STAT3 activator: increases IL-6 driven STAT3 reporter signal; U3A cells, IL-6 STAT3-luciferase reporter, luminescence; 100% = signal with IL-6 EC80 alone; activation (% of control), % at 5.6 µM; 190,000 tested, 0.91% active;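 active = activation above the screen-wide mean of compound activation plus 3 SD, cut at about 130% in these data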
#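 Material: STAT3-luciferase reporter U3A cells. Controls: IL-6-treated wells, 100% activation. Read-out: % activation versus median of IL-6-stimulated wells. Probe or stimulus: IL-6 stimulus at 33 ng/mL final. Timing: compound 1 h, then IL-6 6 h at 37 °C. Signal: reporter luminescence signal.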
# STAT1 activ conf: STAT1 activation, confirmation assay | shares compounds with STAT1 act | NIH 3T3 STAT1-luciferase reporter, IFN-gamma potentiation, luminescence; 100% = IFN-gamma EC80 alone, no compound | activation (% of control), % at 5.7 µM | 1,200 tested, 97% active | AID 1262;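 active = activation above a set limit carried over from the earlier primary STAT1 screen, cut at about 140% in these data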
# NFkB act: NF-kappaB activation in STAT1 activator counter-screen; shares compounds with STAT1 act; HEK293T NF-kB luciferase reporter, TNF-alpha stimulated, luminescence; 100% = TNF-alpha with vehicle only; activation (% of control), % at 5.7 µM; 1,200 tested, 43% active;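 active = activation above the mean of solvent-only control wells plus 3 SD, set per campaign, cut at about 130% in these data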;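 note: TNF-alpha given at a submaximal dose yielding about 80% of full reporter signal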
# STAT3 act STAT1c: activates human STAT3, counter-screen to STAT1 activators | shares compounds with STAT1 act | U3A cells STAT3-luciferase reporter, IL-6, luminescence; cells lack STAT1; 100 = IL-6 alone, no compound effect | activation (% of control), % at 5.7 µM | 1,200 tested, 46% active | AID 1316;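 active = activation above the solvent-only control well mean plus 3 SD, set per plate batch, cut at about 110% in these data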;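 note: higher means more STAT3 reporter activation so hits are non-selective activators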
# A number is an active result; n = inactive; x = no result shown.
SMILES,STAT1 act,NF-kB neuron act,STAT3 inh,STAT1 blocker,APP 5'UTR act,STAT3 activator,STAT1 activ conf,NFkB act,STAT3 act STAT1c
O=C(Nc1cccc(Cl)c1)c1ccc2c(=O)n3c(nc2c1)CCCCC3,162.1,n,n,n,202.3,n,180.5,n,n
CN(C)c1ccc(/C=C/c2nnnn2-c2ccccc2)cc1,172,3.9,n,n,n,n,187,134,118
CNS(=O)(=O)c1cnccc1N1CCN(c2cccc(C(F)(F)F)c2)CC1,n,n,n,n,n,n,x,x,x
CS(=O)(=O)c1cnc2c(-c3ccc(F)cc3)cnn2c1N,162,3.5,n,n,n,n,189,n,n
O=c1c2cc3c(=O)n(-c4ccccc4O)c(=O)c3cc2c(=O)n1-c1ccccc1O,n,n,n,n,n,n,x,x,x
S=C(c1ccc(-c2ccc(Cl)c(Cl)c2)o1)N1CCOCC1,157,5.3,n,n,n,n,202,144,119
O=c1c2ccccc2nc2ccc(N3CCOCC3)nn12,n,n,n,n,n,n,x,x,x
COc1ccc(C(=O)Nc2cc(Cl)ccc2OC(=O)c2ccc(OC)cc2)cc1,n,n,n,n,n,n,x,x,x
O=C(/C=C/c1ccco1)Nc1ccc(N2CCCC2)cc1,158.5,n,n,n,n,n,187.0,139.0,112.9
Cc1ccc(/C(N)=N/OC(=O)c2ccc3c(c2)OCO3)cc1,156,5,n,n,142,n,186,136,n
Cc1nc([N+](=O)[O-])c(Sc2nc3ccccc3n2C)n1Cc1ccccc1,n,n,n,n,n,n,x,x,x
COc1ccc(-n2nc(C(=O)NCC(=O)N3CCN(c4ccccn4)CC3)c3ccccc3c2=O)cc1OC,n,n,n,n,n,n,x,x,x
Cc1nonc1C1CCCN1C(=O)c1cc(COc2ccc(F)cc2F)on1 (stereo not drawn),168.2,n,n,n,n,n,183.1,136.7,n
COc1ccc(Nc2ncnc3c2oc2ccccc23)cc1,163,3.4,n,n,n,n,204,134,n
CCc1ccc(NC(=O)c2noc3c2CCCCC3)cc1,164.5,4.48,n,n,201.5,n,218.9,144.0,111.8
Cc1ccn(C(=O)c2ccc(NC(=O)CC(C)C)cc2)n1,n,n,n,n,n,n,x,x,x
COc1ccc(N/C=C/C(=O)c2ccc(C)cc2)c([N+](=O)[O-])c1,153,x,n,n,n,n,218,n,n
CCc1ccc2nc(NC(=O)Cn3cnc4ccccc4c3=O)sc2c1,n,n,n,n,n,n,x,x,x
O=C(Nc1ccccc1)c1cc(N2CCOCC2)nc2ccccc12,n,n,n,n,n,n,x,x,x
COc1cccc(NC(=S)N(CCCN2CCOCC2)C(C)c2cc3ccccc3o2)c1 (stereo not drawn),n,n,n,n,n,n,x,x,x
N/C(=N\OC(=O)C(c1ccccc1)c1ccccc1)c1ccccn1,n,n,n,n,n,n,x,x,x
COc1ccccc1NC(=O)c1ccc(Cl)c(S(=O)(=O)N2CCOCC2)c1,n,n,n,n,n,n,x,x,x
COc1ccc2cc(C(N)=O)c(=Nc3ccccc3)oc2c1,152,n,n,n,137,n,142,n,n
CCOc1ccc(-c2nnc(-c3ccncc3)o2)cc1OCC,n,n,n,n,n,n,x,x,x
O=C(CSc1nncs1)NCc1ccc(F)cc1,n,n,n,n,n,n,x,x,x
SMILES,STAT1 act,NF-kB neuron act,STAT3 inh,STAT1 blocker,APP 5'UTR act,STAT3 activator,STAT1 activ conf,NFkB act,STAT3 act STAT1c
COc1ccc(N=Cc2c(O)[nH]c3ccccc23)cc1,216,4.9,n,n,181,n,269,135,111
O=C(NCCN1CCOCC1)c1cc(-c2ccc(Cl)cc2)on1,n,n,n,n,n,n,x,x,x
O=C(NCCc1ccccc1)C(=O)c1c(-c2ccccc2)[nH]c2ccccc12,n,n,n,n,n,n,x,x,x
CC1CCCN(C(=O)COc2ccc(Nc3ccccc3)cc2)C1 (stereo not drawn),n,n,n,n,n,n,x,x,x
COc1ccc(/C=C2\OC(=O)c3c(OC)cccc32)cc1OC,169,n,n,n,n,n,209,139,112
CC(=O)Cc1nsc(Nc2ccc(C)cc2)n1,156.5,n,n,n,n,n,189.5,136.8,122.4
COc1ccc2nc3oc(C(=O)N4CCCCC4)cc3cc2c1,179,6.4,n,n,n,n,206,136,n
CC(=O)NC(=S)Nc1sc2c(c1C#N)CCCCC2,167,n,n,n,n,n,186,n,n
COc1ccc(NC(=O)Nc2ccc(Br)cn2)cc1,169.3,n,n,n,n,n,159.6,n,n
CC(=O)c1ccc(NC(=O)c2ccc(NC(=O)CCS(=O)(=O)c3cccs3)cc2)cc1,157.3,n,n,n,n,n,169.3,n,112.9
CC(C)Oc1ccc2c(=O)c(-c3ccccc3)coc2c1,156,9.5,n,n,163,n,219,n,n
CC(C)Cn1c(N)c(C(=O)COC(=O)c2ccc(Cl)cc2)c(=O)n(C)c1=O,n,n,n,n,n,n,x,x,x
O=C(NN/C(=N/S(=O)(=O)c1ccc(Cl)cc1)c1ccccc1)c1ccc(O)cc1,151.8,n,n,n,n,n,154.1,n,111.3
N/C(=N\OC(=O)c1ccc(Cl)cc1Cl)c1ccc(Cl)cc1,n,n,n,n,n,n,x,x,x
COc1cc(/C=C/C(=O)O)cc(S(=O)(=O)Nc2ccc3nc(SC)sc3c2)c1OC,n,n,n,n,n,n,x,x,x
COc1ccccc1N(CC(O)COc1ccccc1C)S(=O)(=O)c1ccccc1 (stereo not drawn),n,n,n,n,n,n,x,x,x
COc1ccc2[nH]c(C(O)(Cc3cccnc3)Cc3cccnc3)cc2c1,n,n,n,n,n,n,x,x,x
COc1ccc(NC(=O)c2noc3c2CCCCC3)cc1,168.8,6.73,n,n,166.0,n,211.7,138.4,n
C=CCNc1nc(-c2ccc([N+](=O)[O-])cc2)cs1,151,4,n,n,n,n,194,136,n
S=C(Nc1ccc(Cl)cc1)c1nc2ccccc2[nH]1,167.3,n,n,n,x,n,191.7,134.4,n
Cc1ccc2c(c1)N=C(c1ccc(F)cc1)CO2,163.8,n,n,n,n,n,195.2,143.8,111.1
COc1ccc(/C(N)=N/OC(=O)/C=C/c2ccccc2)cc1,n,n,n,n,n,n,x,x,x
O=c1c2ccccc2cnn1-c1ccc(Cl)nn1,n,n,n,n,n,n,x,x,x
CCOc1ccc(NC(=O)CCn2c(=O)[nH]c3ccsc3c2=O)cc1,n,n,n,n,n,n,x,x,x
CC1CCCC(NCC(=O)Nc2ccc(C(N)=O)cc2)C1C (stereo not drawn),n,n,n,n,n,n,x,x,x

# High-throughput results deposited in PubChem by several laboratories.
